Key:
2D2 CD4+ T cells = experiment: DC/2D2 T cell co-culture, T cell proliferation; format: cell-based, mice; conditions: 48 hours co-culture, dye dilution
Summary of the method: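 Splenic CD11c+ DCs from female C57BL/6 mice were isolated by positive selection and plated at 100,000/well in RPMI 1640 with 10% FBS at 37°C and 5% CO2. They were stimulated with CpG (5 µg/mL) plus complex or free controls for 24 h. Splenic CD4+ T cells from 2D2 mice were isolated by negative selection and labelled with eFluor 670 dye. They were co-cultured with the DCs for 48 h, then stained with DAPI and anti-CD4, and dye dilution was read by flow cytometry.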

EAE = EAE mouse model of MS; format: in vivo, C57BL/6 female mice; conditions: 50 µg free GpG on days 5, 10, and 15

## 5’-TCCATGACGTTCCTGACGTT-3’ [CpG]
2D2 CD4+ T cells
  CD4+ T cell proliferation: did not cause any proliferation

## 5’-TGACTGTGAAGGTTAGAGATGA-3’ (DNA TGACTGTGAAGGTTAGAGATGA; chemistry not given here) [GpG]
EAE
  therapeutic effect relative to untreated mice: no therapeutic effect

— paper PMC5189983 (Biomaterials, 2016)
